# In ChEMBL document CHEMBL2203028, “SAR and Lead Optimization of an HIV-1 Vif-APOBEC3G Axis Inhibitor” (ACS Med Chem Lett, 2012):
# The source made the active and inactive calls. No cut-off for these calls is given here.
# Assays:
# [1] = (§1) Inhibition of X4-tropic HIV-1 LAI Vif infected in MT4 cells assessed as inhibition of viral replication incubated for 10 to 15 days measured on every second day by reverse transcriptase assay by reverse transcriptase assay; assay type: cell-based, Human immunodeficiency virus 1
# Summary of the method: (§2)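 Cells (2 x 10⁵/well) were pretreated overnight with 1 to 50 µM compound in RPMI with 10% FBS, then infected with X4-tropic HIV-1 LAI. Cultures were kept ± compound for 10-15 days. Every second day, 1/3 of supernatant was replaced with compound-containing medium, and RT activity was measured in supernatant. RN-18 served as positive control and untreated cells as negative control. There were ≥3 repeats; IC50 was calculated.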
# [2] = (§3) Inhibition of X4 tropic HIV-1 LAI Vif infected in H9 cells assessed as inhibition of viral replication incubated for 10 to 15 days measured on every second day by reverse transcriptase assay; assay type: cell-based, Human immunodeficiency virus 1; summary of the method: as §2
# [3] = system: Human immunodeficiency virus 1; assay: Inhibition of HIV-1 GFP tagged Vif expressed in 293FT cells co-expressing HA-tagged A3G assessed as upregulation of HA-A3G expression at 50 uM incubated for 16 hrs by immunoblotting assay; assay type: cell-based
# Summary of the method: (§4)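 293FT cells co-expressing HA-tagged A3G with GFP-tagged Vif or ΔVif were grown for 16 h with antagonist at 50 µM or without compound. Extracts were immunoblotted with anti-HA (A3G), anti-GFP (Vif) and anti-GAPDH antibodies. A3G and Vif levels were compared with untreated Vif-expressing cells. RN-18 served as positive control and choline chloride as a further control.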
# [4] = system: Human immunodeficiency virus 1; assay: Inhibition of HIV-1 GFP tagged Vif expressed in 293FT cells co-expressing HA-tagged A3G assessed as downregulation of GFP-Vif expression at 50 uM incubated for 16 hrs by immunoblotting assay; assay type: cell-based; summary of the method: as §4
# [5] = Inhibition of X4-tropic HIV-1 LAI Vif infected in MT4 cells assessed as inhibition of viral replication incubated for 10 to 15 days measured on every other day by reverse transcriptase assay; conditions: Human immunodeficiency virus 1, LAI
# [6] = Inhibition of X4-tropic HIV-1 LAI Vif infected in CEM cells assessed as inhibition of viral replication incubated for 14 to 21 days measured on every other day by reverse transcriptase assay; assay type: cell-based; conditions: Human immunodeficiency virus 1, LAI, CCRF-CEM
# MT4 = assay: as §1; assay type: cell-based; conditions: Human immunodeficiency virus 1; summary of the method: as §2
# H9 = assay: as §3; assay type: cell-based; conditions: Human immunodeficiency virus 1; summary of the method: as §2
# [7] = Kinetic solubility at pH 6.2 by UV spectroscopic analysis; assay type: physicochemical; conditions: buffer
# [8] = Permeability across synthetic membrane at pH 7.4 by PAMPA assay; assay type: ADME
# Plasma [9] = assay: Metabolic stability in human plasma; assay type: ADME, cell-free
# [10] = Cytotoxicity against human Fa2N-4 cells upto 50 uM by luminescence ATP detection assay; assay type: cell-based
# [11] = Kinetic solubility at pH 5.0 by UV spectroscopic analysis; assay type: physicochemical; conditions: buffer
# Liver microsomes = assay: Metabolic stability in human liver microsomes; assay type: ADME, Microsome
# [12] = Permeability across synthetic membrane at pH 5.0 by PAMPA assay; assay type: ADME
# [13] = Permeability across synthetic membrane at pH 6.2 by PAMPA assay; assay type: ADME
# [14] = Kinetic solubility at pH 7.2 by UV spectroscopic analysis; assay type: physicochemical; conditions: buffer
# Plasma [15] = assay: Plasma protein binding in human; assay type: ADME, cell-free
# [16] = Human immunodeficiency virus 1, LAI, H9, read-out: IC50
SMILES,IC50 ([1]; mt4),"IC50 [2, 16] [µM]",HA-A3G upregulation (active/not active) [3],GFP-Vif downregulation activity call [4],other results
COc1ccccc1NC(=O)c1ccccc1S(=O)(=O)c1ccc([N+](=O)[O-])cc1,Not Active,1.1,Active,Active,
COc1ccccc1NC(=O)c1ccccc1Sc1ccc([N+](=O)[O-])cc1,Not Active,6,Active,Active,IC50 [5]: > 100 µM; IC50 [6]: 4.5 µM
COc1ccccc1NC(=O)c1ccc(C)nc1Sc1ccc([N+](=O)[O-])cc1,Not Active,1.5,Active,Active,
COc1ccccc1NC(=O)c1ccccc1Sc1ccc(C(=O)[O-])cc1.C[N+](C)(C)CCO,Not Active,1,,,inhibition (MT4): inactive; inhibition (H9): inactive
CS(=O)(=O)Oc1ccccc1NC(=O)c1ccccc1Sc1ccc([N+](=O)[O-])cc1,Not Active,5.6,,,
COc1ccccc1NC(=O)c1ccccc1Cl,,,inactive,inactive,"IC50 ([1]; Human immunodeficiency virus 1, LAI, MT4, read-out: IC50): > 50 µM; IC50 ([2]; h9): Not Active"
COc1ccccc1NC(=O)c1cccnc1Sc1ccc([N+](=O)[O-])cc1,Not Active,10,,,
O=C(Nc1ccccc1I)c1ccccc1Sc1ccc([N+](=O)[O-])cc1,Not Active,4.3,,,
COC(=O)c1ccc(Sc2ccccc2C(=O)Nc2ccccc2OC)cc1,,,,,inhibition (MT4): inactive; inhibition (H9): inactive
COC(=O)c1ccc(NC(=O)c2ccccc2Sc2ccc([N+](=O)[O-])cc2)c(OC)c1,Not Active,10,,,
COc1ccccc1NC(=O)c1ccc(Sc2ccc([N+](=O)[O-])cc2)cc1Cl,Not Active,2.5,Active,Active,
COc1ccccc1NC(=O)c1ccccc1S(=O)(=O)c1ccc(C(=O)[O-])cc1.C[N+](C)(C)CCO,Not Active,10,inactive,inactive,Kinetic_solubility [7]: soluble; permeability [8]: impermeable; Stability (Plasma [9]): Stable; Activity [10]: Non-toxic; Kinetic_solubility [11]: soluble; Stability (Liver microsomes): Stable; permeability [12]: permeable; permeability [13]: impermeable; Kinetic_solubility [14]: soluble; PPB (Plasma [15]): Active
